pIC50: −log10 of the molar value. The source made the active and inactive calls. The calls are words filed in the database; no cut-off is given here.
What was measured:
NCI-H1975 = test: Antiproliferative activity against human NCI-H1975 cells expressing L858R/T790M mutant EGFR after 72 hrs by MTT assay; assay type: functional, cell-based; conditions: NCI-H1975, 72 h
A-431 = test: Antiproliferative activity against human A431 cells overexpressing wild-type EGFR after 72 hrs by MTT assay; assay type: functional, cell-based; conditions: A-431, 72 h
[1] = molecular target: T1, Epidermal growth factor receptor (Homo sapiens, UniProt P00533); test: Inhibition of wild type human EGFR preincubated for 5 mins followed by ATP addition for 30 mins by HTRF assay
[2] = molecular target: Epidermal growth factor receptor (Homo sapiens, UniProt P00533, L858R); test: Inhibition of recombinant human EGFR L858R mutant expressed in baculovirus infected insect cells preincubated for 5 mins followed by ATP addition for 30 mins by HTRF assay
In short: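 Purchased EGFR L858R kinase and substrate were preincubated with compound for 5 min in enzymatic buffer. ATP was then added to start the reaction, which ran 30 min at room temperature. It was stopped with EDTA-containing detection reagents, and HTRF detection ran for 1 h. IC50 was fitted from the dose-response data as the mean of three independent experiments.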

[3] = molecular target: Epidermal growth factor receptor (Homo sapiens, UniProt P00533, T790M); test: Inhibition of EGFR T790M mutant (unknown origin) preincubated for 5 mins followed by ATP addition for 30 mins by HTRF assay; assay type: protein assay
A549 = test: Cytotoxicity against human A549 cells assessed as cell growth inhibition after 72 hrs by MTT assay; assay type: ADME, cell-based; conditions: A549, 72 h
HepG2 = test: Cytotoxicity against human HepG2 cells assessed as cell growth inhibition after 72 hrs by MTT assay; assay type: ADME, cell-based; conditions: HepG2, 72 h
[4] = Chemical stability of the compound assessed as compound remaining at 1 uM at pH 9 after 24 hrs by HPLC-HRMS method; assay type: physicochemical; conditions: buffer, read-out: Stability
In short: (§1)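 Buffers were 0.2 M PBS at pH 7.4, 9.0 or 10.0, held at 37 °C. Compound stock was made in CH3CN, then diluted into pre-warmed buffer. Aliquots taken at regular time points were injected directly into LC-TOF MS, and percentage of parent compound remaining was read out.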

[5] = Chemical stability of the compound assessed as compound remaining at 1 uM at pH 7.4 after 24 hrs by HPLC-HRMS method; assay type: physicochemical; conditions: buffer, read-out: Stability; in short: as §1
[6] = molecular target: T1, Epidermal growth factor receptor; test: Inhibition of EGF-induced EGFR phosphorylation in human A431 cells at 1 uM preincubated for 1 hr followed by compound washout for 5 hrs and subsequent EGF addition for 15 mins by Western blot analysis; assay type: cell-based; conditions: A-431
In short: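 A431 cells (5 x 10^5/well) were seeded overnight and treated with 1 µM compound for 1 h at 37 °C. Cells were washed 10 times with fresh medium over 5 h, then stimulated with EGF (20 ng/ml) for 15 min. Lysates were made in RIPA-type buffer with protease inhibitors, and equal protein was immunoblotted for EGFR, p-EGFR and β-actin, with ECL detection.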

[7] = Chemical stability of the compound assessed as compound remaining at 1 uM at pH 10 after 24 hrs by HPLC-HRMS method; assay type: physicochemical; conditions: buffer, read-out: Stability; in short: as §1
[8] = molecular target: T1, Epidermal growth factor receptor; test: Inhibition of EGF-induced EGFR phosphorylation in human A431 cells at 1 uM preincubated for 1 hr followed by EGF addition for 15 mins by Western blot analysis; assay type: cell-based; conditions: A-431
In short: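 A431 cells (5 x 10^5/well) were seeded overnight. They were exposed to 1 µM compound for 1 h at 37 °C, then immediately given EGF (20 ng/ml) for 15 min. Whole-cell lysates were made in Tris/NaCl/EDTA/SDS/deoxycholate/NP-40 buffer with aprotinin and PMSF, then cleared at 4 °C. Equal protein was run on SDS-PAGE and blotted for EGFR, p-EGFR and β-actin, with ECL detection.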

T1 sequence (P00533 whole entry): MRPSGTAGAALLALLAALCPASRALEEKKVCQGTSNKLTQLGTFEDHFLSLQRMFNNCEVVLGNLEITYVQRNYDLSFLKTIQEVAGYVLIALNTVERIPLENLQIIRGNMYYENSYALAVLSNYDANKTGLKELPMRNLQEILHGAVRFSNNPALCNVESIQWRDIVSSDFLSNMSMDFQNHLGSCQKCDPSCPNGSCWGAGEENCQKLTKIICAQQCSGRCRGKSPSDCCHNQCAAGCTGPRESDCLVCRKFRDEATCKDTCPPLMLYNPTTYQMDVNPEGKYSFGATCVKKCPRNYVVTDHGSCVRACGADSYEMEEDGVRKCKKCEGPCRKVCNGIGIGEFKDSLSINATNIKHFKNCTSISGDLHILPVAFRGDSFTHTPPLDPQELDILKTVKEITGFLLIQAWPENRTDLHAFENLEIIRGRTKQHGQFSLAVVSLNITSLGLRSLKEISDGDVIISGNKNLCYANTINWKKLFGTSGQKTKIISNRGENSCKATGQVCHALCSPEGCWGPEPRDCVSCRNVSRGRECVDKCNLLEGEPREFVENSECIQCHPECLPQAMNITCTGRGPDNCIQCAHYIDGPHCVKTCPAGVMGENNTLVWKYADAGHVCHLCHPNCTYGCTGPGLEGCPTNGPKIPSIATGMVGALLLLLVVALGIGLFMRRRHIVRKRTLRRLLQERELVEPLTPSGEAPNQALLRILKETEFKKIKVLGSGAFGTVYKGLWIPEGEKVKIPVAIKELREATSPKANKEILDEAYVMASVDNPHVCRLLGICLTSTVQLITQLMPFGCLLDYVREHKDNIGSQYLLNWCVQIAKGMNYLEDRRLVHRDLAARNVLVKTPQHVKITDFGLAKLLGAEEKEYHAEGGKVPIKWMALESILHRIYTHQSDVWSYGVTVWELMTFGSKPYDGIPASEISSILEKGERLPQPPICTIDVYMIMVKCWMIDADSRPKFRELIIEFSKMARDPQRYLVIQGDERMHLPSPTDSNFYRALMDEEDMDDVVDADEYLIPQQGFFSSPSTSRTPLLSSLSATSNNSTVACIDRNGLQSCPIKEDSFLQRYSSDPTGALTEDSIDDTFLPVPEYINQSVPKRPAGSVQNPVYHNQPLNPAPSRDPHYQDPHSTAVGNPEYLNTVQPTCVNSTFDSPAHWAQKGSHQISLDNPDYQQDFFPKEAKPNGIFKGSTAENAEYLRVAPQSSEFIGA
Epidermal growth factor receptor (Homo sapiens, UniProt P00533, L858R), sequence (P00533 25-1210 L858R limits assumed): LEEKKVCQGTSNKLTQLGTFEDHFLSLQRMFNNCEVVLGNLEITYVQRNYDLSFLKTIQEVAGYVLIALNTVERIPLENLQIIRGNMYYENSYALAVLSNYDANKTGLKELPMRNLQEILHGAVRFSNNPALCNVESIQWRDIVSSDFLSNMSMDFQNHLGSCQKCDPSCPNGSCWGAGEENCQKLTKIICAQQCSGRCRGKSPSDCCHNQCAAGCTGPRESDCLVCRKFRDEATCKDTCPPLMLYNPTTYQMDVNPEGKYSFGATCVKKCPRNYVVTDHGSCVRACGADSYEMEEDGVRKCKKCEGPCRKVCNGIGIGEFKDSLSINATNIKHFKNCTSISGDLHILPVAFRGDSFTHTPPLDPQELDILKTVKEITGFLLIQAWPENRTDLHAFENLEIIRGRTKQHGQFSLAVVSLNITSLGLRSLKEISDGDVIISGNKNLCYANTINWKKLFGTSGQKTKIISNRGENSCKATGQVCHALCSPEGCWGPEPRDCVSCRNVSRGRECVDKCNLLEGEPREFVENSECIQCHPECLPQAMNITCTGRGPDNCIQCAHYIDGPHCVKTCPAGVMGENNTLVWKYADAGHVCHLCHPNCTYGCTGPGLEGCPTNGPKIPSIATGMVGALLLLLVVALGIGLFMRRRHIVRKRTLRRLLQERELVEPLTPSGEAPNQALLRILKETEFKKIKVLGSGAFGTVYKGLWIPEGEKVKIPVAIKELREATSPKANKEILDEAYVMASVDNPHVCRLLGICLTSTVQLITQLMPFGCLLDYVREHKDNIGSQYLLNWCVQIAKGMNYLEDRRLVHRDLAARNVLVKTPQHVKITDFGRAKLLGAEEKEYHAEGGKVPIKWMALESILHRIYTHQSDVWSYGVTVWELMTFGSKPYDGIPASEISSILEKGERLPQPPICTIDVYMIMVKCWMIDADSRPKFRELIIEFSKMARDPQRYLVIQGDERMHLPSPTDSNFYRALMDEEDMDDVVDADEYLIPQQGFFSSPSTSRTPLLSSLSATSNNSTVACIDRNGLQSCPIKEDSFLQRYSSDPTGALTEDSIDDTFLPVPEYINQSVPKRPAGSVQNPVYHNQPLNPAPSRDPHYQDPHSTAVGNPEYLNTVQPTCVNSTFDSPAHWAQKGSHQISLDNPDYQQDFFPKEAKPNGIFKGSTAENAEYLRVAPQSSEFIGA
Epidermal growth factor receptor (Homo sapiens, UniProt P00533, T790M), sequence (P00533 25-1210 T790M limits assumed): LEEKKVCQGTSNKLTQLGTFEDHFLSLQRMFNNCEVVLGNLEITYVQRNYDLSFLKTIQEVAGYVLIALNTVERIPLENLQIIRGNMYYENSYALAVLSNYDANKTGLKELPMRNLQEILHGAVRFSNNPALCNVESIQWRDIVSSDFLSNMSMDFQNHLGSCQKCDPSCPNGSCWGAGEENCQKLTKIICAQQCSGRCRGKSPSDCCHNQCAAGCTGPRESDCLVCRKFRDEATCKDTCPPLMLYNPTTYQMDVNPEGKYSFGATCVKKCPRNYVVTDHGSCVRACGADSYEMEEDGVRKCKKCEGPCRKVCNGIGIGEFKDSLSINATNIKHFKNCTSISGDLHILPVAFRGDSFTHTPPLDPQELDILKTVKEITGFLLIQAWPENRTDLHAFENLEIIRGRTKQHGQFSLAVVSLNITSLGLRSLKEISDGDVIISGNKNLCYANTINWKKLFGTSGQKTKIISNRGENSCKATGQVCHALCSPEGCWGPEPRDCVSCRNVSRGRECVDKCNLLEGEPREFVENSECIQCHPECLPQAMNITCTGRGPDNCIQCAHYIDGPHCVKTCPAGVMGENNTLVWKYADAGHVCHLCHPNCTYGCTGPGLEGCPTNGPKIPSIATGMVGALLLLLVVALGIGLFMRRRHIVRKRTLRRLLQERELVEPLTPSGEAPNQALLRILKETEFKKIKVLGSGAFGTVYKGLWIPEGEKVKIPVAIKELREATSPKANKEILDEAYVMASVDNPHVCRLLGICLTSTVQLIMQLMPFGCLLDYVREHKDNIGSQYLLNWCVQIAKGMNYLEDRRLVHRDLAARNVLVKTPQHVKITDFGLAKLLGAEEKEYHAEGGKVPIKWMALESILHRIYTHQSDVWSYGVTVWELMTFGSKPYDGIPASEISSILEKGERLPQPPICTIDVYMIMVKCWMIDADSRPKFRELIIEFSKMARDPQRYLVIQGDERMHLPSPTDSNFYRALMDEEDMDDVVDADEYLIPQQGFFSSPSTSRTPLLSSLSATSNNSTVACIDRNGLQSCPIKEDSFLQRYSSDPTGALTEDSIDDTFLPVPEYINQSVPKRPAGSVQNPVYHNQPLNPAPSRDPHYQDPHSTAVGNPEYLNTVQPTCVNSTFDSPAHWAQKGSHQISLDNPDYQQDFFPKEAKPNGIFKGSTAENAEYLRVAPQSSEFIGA

pIC50 (NCI-H1975) | pIC50 (A-431) | Compound | pIC50 [1] | pIC50 [2] | pIC50 [3] | also measured
4.66 | 4.59 | COCCOc1cc2ncnc(Nc3ccc(F)c(Cl)c3)c2cc1NC(=O)[C@@H]1COC(=O)N1 |  |  |  | 
4.95 | 4.84 | COc1cc2ncnc(Nc3cccc(Br)c3)c2cc1NC(=O)[C@H]1COC(=O)N1 |  |  |  | 
4.87 | 4.90 | CN1CC[C@H](Oc2cc3ncnc(Nc4ccc(F)c(Cl)c4)c3cc2NC(=O)[C@@H]2COC(=O)N2)C1 |  |  |  | 
4.63 | < 4.30 | CCOc1cc2ncnc(Nc3ccc(OCc4ccccn4)c(Cl)c3)c2cc1NC(=O)[C@@H]1COC(=O)N1 |  |  |  | 
4.98 | 4.97 | CCOc1cc2ncnc(Nc3ccc4c(cnn4Cc4cccc(F)c4)c3)c2cc1NC(=O)[C@@H]1COC(=O)N1 |  |  |  | 
5.00 | 4.46 | COc1ccc(Nc2ncnc3cc(OC)c(NC(=O)[C@@H]4COC(=O)N4)cc23)cc1 |  |  |  | 
< 4.30 | 4.47 | O=C1N[C@H](C(=O)Nc2cc3c(Nc4ccc(F)c(Cl)c4)ncnc3cc2OCC(F)(F)F)CO1 |  |  |  | 
4.96 | 4.87 | COc1cc2ncnc(Nc3cccc(C(F)(F)F)c3)c2cc1NC(=O)[C@@H]1COC(=O)N1 |  |  |  | 
< 4.30 | 4.72 | CCOc1cc2ncnc(Nc3ccc4c(cnn4Cc4cccc(F)c4)c3)c2cc1NC(=O)[C@H]1COC(=O)N1 |  |  |  | 
5.12 | 4.95 | CCOc1cc2ncnc(Nc3ccc(Oc4ccc(C)nc4)c(Cl)c3)c2cc1NC(=O)[C@@H]1COC(=O)N1 |  |  |  | 
< 4.30 | 4.66 | COc1cc2ncnc(Nc3ccc(F)c(Cl)c3)c2cc1NC(=O)[C@@H]1CCC(=O)N1 |  |  |  | 
< 4.30 | < 4.30 | COCCOc1cc2ncnc(Nc3ccc(F)c(Cl)c3)c2cc1NC(=O)[C@H]1COC(=O)N1 |  |  |  | 
< 4.30 | < 4.30 | CCOc1cc2ncnc(Nc3ccc(OCc4ccccn4)c(Cl)c3)c2cc1NC(=O)[C@H]1COC(=O)N1 |  |  |  | 
5.31 | 4.82 | CCOc1cc2ncnc(N[C@@H](C)c3ccccc3)c2cc1NC(=O)[C@H]1COC(=O)N1 |  |  |  | 
5.13 | 4.73 | CN1CCOC[C@@H]1COc1cc2ncnc(Nc3ccc(F)c(Cl)c3)c2cc1NC(=O)[C@@H]1COC(=O)N1 |  |  |  | 
5.03 | 4.64 | O=C1N[C@H](C(=O)Nc2cc3c(Nc4ccc(F)c(Cl)c4)ncnc3cc2O[C@H]2CCOC2)CO1 |  |  |  | 
4.67 | 4.77 | COc1cc2ncnc(Nc3ccc(F)c(Cl)c3)c2cc1NC(=O)[C@H]1COC(=O)N1 |  |  |  | 
< 4.30 | 4.96 | O=C1N[C@@H](C(=O)Nc2cc3c(Nc4ccc(F)c(Cl)c4)ncnc3cc2O[C@H]2CCOC2)CO1 |  |  |  | 

The remaining lines, values behind:

Compound | pIC50 (NCI-H1975) | pIC50 (A-431) | pIC50 [1] | pIC50 [2] | pIC50 [3] | also measured
CCOc1cc2ncnc(Nc3ccc(OCC4CC4)c(Cl)c3)c2cc1NC(=O)[C@H]1NC(=O)O[C@@H]1C | 4.90 | 5.13 |  |  |  | 
CCOc1cc2ncnc(N[C@@H](C)c3ccccc3)c2cc1NC(=O)[C@@H]1COC(=O)N1 | 4.81 | 4.77 | 8.26 | 9.15 | < 6.00 | 
CCOc1cc2ncnc(Nc3ccc(OCc4cccc(F)c4)c(Cl)c3)c2cc1NC(=O)[C@H]1NC(=O)O[C@@H]1C | 5.37 | 5.47 | 8.59 | 7.92 | 6.53 | pIC50 (A549): 4.48; pIC50 (HepG2): 4.51
CN1CCC(COc2cc3ncnc(Nc4ccc(F)c(Cl)c4F)c3cc2NC(=O)[C@@H]2COC(=O)N2)CC1 | 4.68 | 5.61 |  |  |  | 
CCOc1cc2ncnc(Nc3ccc(OCC4CC4)c(Cl)c3)c2cc1NC(=O)[C@@H]1COC(=O)N1 | 5.29 | 5.30 | 7.42 | 7.28 | 7.09 | pIC50 (A549): 4.54; pIC50 (HepG2): < 4.00
O=C1N[C@H](C(=O)Nc2cc3c(Nc4ccc(F)c(Cl)c4)ncnc3cc2OCCN2CCCCC2)CO1 | 5.23 | 5.46 | 7.59 | 8.11 | 6.48 | pIC50 (A549): 4.37; pIC50 (HepG2): < 4.30
O=C1N[C@@H](C(=O)Nc2cc3c(Nc4ccc(F)c(Cl)c4)ncnc3cc2OCCCN2CCOCC2)CO1 | 4.43 | < 4.30 |  |  |  | 
COc1cc2ncnc(Nc3ccc(F)c(Cl)c3)c2cc1NC(=O)[C@@H]1COC(=O)N1 | 5.17 | 5.04 | 8.97 | 9.51 | 7.58 | pIC50 (A549): 4.83; remaining at 24 h, 1 µM [4]: 89.9%; remaining at 24 h, 1 µM [5]: 97.1%; inhibition [6]: inactive; remaining at 24 h, 1 µM [7]: 85.8%; inhibition [8]: Active; pIC50 (HepG2): < 4.00
CCOc1cc2ncnc(Nc3ccc(OCc4cccc(F)c4)c(Cl)c3)c2cc1NC(=O)[C@H]1COC(=O)N1 | 5.32 | 5.38 | 8.92 | 8.26 | 6.96 | pIC50 (A549): < 4.30; pIC50 (HepG2): < 4.00
O=C1N[C@H](C(=O)Nc2cc3c(Nc4ccc(F)c(Cl)c4)ncnc3cc2OCCCN2CCOCC2)CO1 | 4.91 | 4.31 | 8.34 | 9.08 | 7.23 | 
COc1cc2ncnc(Nc3cccc(Br)c3)c2cc1NC(=O)[C@@H]1COC(=O)N1 | 5.04 | 5.14 | 9.33 | 9.42 | 6.90 | pIC50 (A549): < 4.30; pIC50 (HepG2): < 4.00
COc1cc2ncnc(Nc3ccc(F)c(Cl)c3)c2cc1NC(=O)[C@H]1NC(=O)O[C@@H]1C | 5.05 | 5.06 | 8.70 | 9.46 | 7.40 | pIC50 (A549): < 4.30; pIC50 (HepG2): < 4.30
CN1CCC(COc2cc3ncnc(Nc4ccc(F)c(Cl)c4F)c3cc2NC(=O)[C@H]2COC(=O)N2)CC1 | 4.87 | 5.28 |  |  |  | 
CCOc1cc2ncnc(Nc3ccc(OCc4cccc(F)c4)c(Cl)c3)c2cc1NC(=O)[C@@H]1COC(=O)N1 | 5.41 | 5.41 | 8.87 | 8.25 | 7.27 | pIC50 (A549): 4.94; pIC50 (HepG2): < 4.30

Source: ChEMBL document CHEMBL3817746, “6-Oxooxazolidine-quinazolines as noncovalent inhibitors with the potential to target mutant forms of EGFR” (Bioorg Med Chem, 2016)
